The list is not random: actives were taken first. Their share in the collection is about 9.8%.
Rad51 HR inh: Rad51 (human) homologous recombination inhibition; hRad51 DNA strand exchange, fluorescence dequenching; inhibition, % at 10 µM; 200,000 tested, 0.085% active; AID 1385;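 active = inhibition above 40% at the single screening dose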;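 note: 0% = DMSO control wells and 100% = blanks with heterologous ssDNA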
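Material: human Rad51–ssDNA filaments; Probe or stimulus: labelled 47-mer dsDNA for strand exchange; Doses: single 10 µM dose; Incubation: 37 °C 15-min filament assembly, 30-min compound preincubation, 15-min exchange; Technique: FRET fluorescence dequenching, excitation 485 nm, emission 520 nm; Measure: Fluorescence-based percent inhibition, control- and blank-normalised; Benchmarks: plate control and blank wells.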
PMI activator: increases human mannose-6-phosphate isomerase activity; activation factor at 20 µM; P34949; purified human PMI, coupled resazurin fluorescence, 20 min; stronger effect = higher value; 1 = vehicle control, 0 substrate-free wells; 190,000 tested, 0.005% active;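 active = activation factor of 2 or more at 20 µM, relative to plate controls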
Target sequence (P34949 whole entry, looked up): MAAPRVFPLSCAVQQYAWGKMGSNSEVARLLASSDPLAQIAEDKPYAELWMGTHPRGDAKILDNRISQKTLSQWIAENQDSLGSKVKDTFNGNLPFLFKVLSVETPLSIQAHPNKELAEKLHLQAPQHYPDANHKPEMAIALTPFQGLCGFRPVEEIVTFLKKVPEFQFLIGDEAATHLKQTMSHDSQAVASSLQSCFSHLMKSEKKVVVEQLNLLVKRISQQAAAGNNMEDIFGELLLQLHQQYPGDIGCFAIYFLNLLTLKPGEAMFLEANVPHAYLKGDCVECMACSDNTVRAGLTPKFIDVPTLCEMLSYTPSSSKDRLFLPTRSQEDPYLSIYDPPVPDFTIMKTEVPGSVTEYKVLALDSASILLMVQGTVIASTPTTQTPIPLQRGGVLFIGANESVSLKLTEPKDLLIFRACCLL
L major viab: inhibitors of Leishmania major promastigote growth; Leishmania major promastigotes, resazurin fluorescence viability; inhibition, % at 10 µM; 200,000 tested, 9% active; in the data active = inhibition above about 50%;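 note: promastigotes grown with compound for 44 hours at 28 °C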
WT yeast gro inh: growth inhibition of WT yeast, mitochondrial fusion screen; mitochondrial fusion phenotypic screen, WT strain; inhibition, % at 10 µM; 190,000 tested, 2.1% active; in the data active = inhibition above about 58%; tested in S. cerevisiae
Calpain2 inh: inhibitors of pig calpain II | purified calpain II, fluorogenic peptide substrate, 30 min | inhibition, % at 16 µM | 220,000 tested, 0.37% active | AID 1236;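 active = inhibition above about 50%, limit read from the data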
PMI act hi M6P: increases human PMI activity with near-saturating mannose 6-phosphate; P34949; activation factor at 20 µM; AID 1216; coupled PMI enzyme assay, resazurin fluorescence, 20 min; stronger effect = higher value; 1 = untreated enzyme, 0 = substrate-free blank; 190,000 tested, 0.34% active;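 active = activation factor of 2 or more at 20 µM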
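Test system: human phosphomannose isomerase with PGI, G6PDH, diaphorase coupling enzymes / Doses: 20 µM compound, 1% DMSO / Times: enzyme reaction with compound 20 min at room temperature / Measured by: Diaphorase-driven resazurin-to-resorufin fluorescence, excitation 544, emission 590 nm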
* = called active by the depositor; i = inactive; . = no result shown.

SMILES	Rad51 HR inh	PMI activator	L major viab	WT yeast gro inh	Calpain2 inh	PMI act hi M6P
C=CCc1ccc(OCCCCNC(C)CC)c(OC)c1 (stereo not drawn)	19	1	90*	-16	3	1.1
CCN(Cc1ccncc1)Cc1cn[nH]c1-c1cc(OC)c(OC)c(OC)c1	-7	0.8	2	5	-36	0.8
O=C(CCl)Nc1ccccc1C(=O)NCc1ccccc1	-19	1.1	42	-5	0	1.1
O=C(NN1C(=O)c2ccccc2NC1c1ccc([N+](=O)[O-])o1)c1ccc(Br)cc1 (stereo not drawn)	29	1.1	95*	-1	12	1
CC(C)N(Cc1nc(-c2ccccc2)no1)C(=O)C(Cl)(Cl)Cl	-1	0.9	13	72*	40	0.9
Cn1ccc(NC(=O)Nc2cccc([N+](=O)[O-])c2)n1	1	1	4	1	-2	1
O=C(C1CCN(C2CC(=O)N(Cc3ccccc3)C2=O)CC1)N1CCCCCC1 (stereo not drawn)	5	1.1	87*	-12	5	1.1
Cc1ccc2[nH]c(=O)c(CN(Cc3nnnn3C3CCCC3)C3CCCCC3)cc2c1	-7	1	49	2	-4	0.9
O=C(c1ccccc1C(=O)N1CCN(c2ccc(F)cc2)CC1)N1CCN(c2ccc(F)cc2)CC1	2	0.9	-1	7	-3	0.9
O=C1c2ccccc2C2=Nc3ccccc3SC(c3ccc(Cl)cc3)C12 (stereo not drawn)	.	0.8	99*	83*	-16	0.9
O=C(CSCc1ccccc1Cl)N1CCN(c2ccccn2)CC1	6	1	60*	-4	-30	1
CCCN(CCC)CCCNC(=S)Nc1ccc2nc3n(c(=O)c2c1)CCCCC3	3	0.9	61*	7	-11	1
Cn1c(=O)c2c(nc(-n3ccnc3)n2Cc2ccc(Cl)cc2Cl)n(C)c1=O	1	1	84*	-6	3	1
O=C(c1ccc(Cl)cc1)[C@@H]1[C@@H]2C(=O)N(c3ccccc3)C(=O)[C@@H]2C2c3ccccc3C=NN21 (stereo partly drawn)	0	0.9	7	14	-20	0.9
Cn1c(=O)c2nnn(/N=C(\c3ccccc3)C3CC3)c2n(C)c1=O	5	1	76*	7	44	1.1
COc1ccc(C(=O)Oc2cccnc2)cc1	0	1	-7	5	30	1
O=C(CCl)N(Cc1ccccc1)c1ccccc1	1	1.3	79*	-29	-23	1.1
CCN1CCN(C(=O)c2cnn3c(C(F)F)cc(-c4ccc(C)cc4)nc23)CC1	-10	0.9	98*	-2	-250	1
c1cc2c(cc1OCCNC1CCCC1)CCC2	-1	0.9	76*	6	-10	1
Cn1c(N)c(C(=O)c2ccccc2)c(=O)n(C)c1=O	9	1.1	5	24	-15	1.1
Cc1cc(C)n2cc(CSc3nncn3C)nc2n1	-2	1.1	1	-1	-265	0.8
CCCN(CCC)CC(O)CN(c1ccccc1)S(=O)(=O)c1ccc(C)cc1 (stereo not drawn)	-2	0.9	97*	3	-32	1
O=C(c1cc(-c2ccc(Cl)cc2)n(-c2ccc(Cl)c(Cl)c2)n1)N1CCOCC1	-1	0.8	14	66*	-6	0.8
CCOC(=O)c1c(OCC)[nH]c2c1cc(O)c1ccccc12	5	0.7	99*	59*	-63	0.5
CC(=O)/C(=N/Nc1ccccc1C)N1CCOCC1	0	1.5	3	10	-5	2.4*
SMILES	Rad51 HR inh	PMI activator	L major viab	WT yeast gro inh	Calpain2 inh	PMI act hi M6P
FC(F)(F)c1cccc(Cc2noc(CN3CCCC(CN4CCCC4)C3)n2)c1 (stereo not drawn)	-1	1	-6	0	-24	1
CN(C)CC(C)(C)CNC(C(=O)Nc1ccc(Cl)cc1C(F)(F)F)c1ccccc1 (stereo not drawn)	-8	1	16	-4	-18	1
COc1ccc(C(C(=O)NC(C)(C)C)N(Cc2ccc(C)cc2)C(=O)CCC(=O)Nc2cc(C)on2)cc1 (stereo not drawn)	.	1	94*	-1	-29	1
Cc1ccc(S(=O)(=O)N2CCCCC2)cc1NC(=O)c1ccc2c(c1)OCO2	0	0.9	-2	6	7	1
CCCS(=O)(=O)N1CCN(CCCc2ccccc2)CC1	5	1	79*	8	-12	1.1
CCOc1ccc(/C=C2\SC(=O)N(CCNC(=O)C3COc4ccccc4O3)C2=O)cc1OC (stereo not drawn)	-1	0.7	71*	9	-72	0.8
Cc1cccn2c(CN3CCCN(C=O)CC3)c(C(=O)N(C)CCc3ccccc3)nc12	2	1	-2	.	13	0.9
CC1CCN(CC(=O)Nc2ccc(S(=O)(=O)NC3CC3)cc2)CC1	18	.	.	.	5	.
C[C@@H]1CC[C@@]2(O[C@@H](CCO)C[C@H](O)[C@H]2O)O1	-9	.	.	.	.	.
N#CCn1c(CCl)nc2ccccc2c1=O	6	1.3	84*	10	5	1.1
Cn1cc(C(=O)c2ccc(Cl)cc2Cl)cc1C(=O)O	.	1	-6	92*	-2	1
COc1ccc(CC(=O)N(Cc2cc3cc(OC)ccc3[nH]c2=O)C(C)C)cc1	-8	0.9	94*	7	-183	1
COc1ccc(/C=C2\C(=O)N(c3nc(-c4ccc(Br)cc4)cs3)N=C2c2ccccc2)cc1	.	.	-1	.	.	.
CC1CC(OCC(O)C[N+]2(C)CCOCC2)CC(C)(C)C1 (stereo not drawn)	-4	0.9	-7	-2	9	1.1
COc1cccc(CC2(CO)CCN(Cc3ccc(NC(C)=O)cc3)CC2)c1	3	1	-6	2	-1	0.8
Cc1ccc(-n2c(C)cc(C(=O)CN3CCOCC3)c2C)cc1	-22	1.1	6	-8	-18	1
CCN1C(=O)/C(=C/c2nc3ccccc3c(=O)n2-c2ccc(C)cc2)c2ccccc21	-1	0.9	99*	4	-25	1
O=C(Nc1ccc(Cl)cc1)N1CCCN(c2ccc(C(F)(F)F)cc2[N+](=O)[O-])CC1	4	.	.	.	2	.
NS(=O)(=O)c1ccc(N2N=C(c3ccc(Br)cc3)CC2c2ccc(F)cc2)cc1 (stereo not drawn)	-4	0.8	95*	92*	i	0.7
COc1ccc(CN2CCN(Cc3cccc(OC)c3)C(CCO)C2)cc1 (stereo not drawn)	.	0.8	71*	-4	-3	0.9
Nc1nc(SCC(=O)NCCc2ccccc2)[nH]c(=O)c1-c1ccccc1	7	1	-4	-8	-26	1
Cc1ccc(C2NC(=NCc3ccccc3)Nc3nc(C)cc(=O)n32)cc1 (stereo not drawn)	.	.	.	.	0	.

High-throughput results as filed in PubChem BioAssay.
